Consider 21 molecules from ChEMBL document CHEMBL2396521, “Development and characterization of glutamyl-protected N-hydroxyguanidines as reno-active nitric oxide donor drugs with therapeutic potential in acute renal failure” (J Med Chem, 2013).

In series [1] the test system is Aorta. The series is described as follows: Vasodilatory activity in Wistar rat endothelium-intact aorta assessed as reduction of acetylcholine-induced vasoconstriction. The format is functional, tissue-based. In short, it runs like this:
(§1)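 Male Wistar rat aortic rings (~3 mm) in a myograph at 37 °C in oxygenated Krebs, stretched to 15 mN, with maximal contraction set by 60 mM KCl and endothelium checked with ACh. Precontracted rings received NHG as a single 100 μM dose or cumulatively at 1−100 μM. Parallel rings were exposed before and during dosing to L-NAME 200 μM, L-Arg 100 μM, Hb 10 μM or ODQ 50 μM.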

Series [2] concerns Aorta. The series is described as follows: Vasodilatory activity in Wistar rat endothelium-intact aorta assessed as reversibility of reduction of acetylcholine-induced vasoconstriction in presence of ODQ. The format is functional. The arrangement: concentration or dose not given beside the values.
Series [3] relates to Aorta. The series is described as follows: Vasodilatory activity in Wistar rat endothelium-intact aorta assessed as reduction of acetylcholine-induced vasoconstriction at 100 uM. Format: functional, tissue-based. In short, it runs like this:
as §1

In series [4] the test system is Aorta. The series is described as follows: Vasodilatory activity in Wistar rat endothelium-intact aorta assessed as reduction of acetylcholine-induced vasoconstriction at 100 uM in presence of gamma-glutamyl transpeptidase. Format: functional. In short, it runs like this:
(§2)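 Aortic ring myograph (rat, 37 °C, Krebs, precontracted). The glutamyl prodrug at 10 mM was preincubated with γ-GT (100 mU/5 mM gly-gly) for 1 h at 37 °C before addition to the bath at 100 μM. Hemoglobin (10 μM), where present, was used as NO scavenger.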

Series [5] concerns Kidney. The series is described as follows: Vasodilatory activity in Wistar rat isolated perfused rat kidney model in presence of gamma-glutamyl transpeptidase. Format: functional, tissue-based. Summed up:
(§3)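 Isolated perfused kidney from a pentobarbital-anaesthetized (i.p.) male Wistar rat, perfused at 10 mL/min with perfusion pressure read via a side-port transducer. After 20 min equilibration, pressure was raised to 120−140 mmHg with phenylephrine (0.3 μM increments). Compound was added cumulatively to the perfusate (1 μM to 1 mM).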

Series [6] deals with Kidney. The series is described as follows: Prodrug activation in Wistar rat kidney homogenates assessed as formation of N-(4-Phenylethyl)-N'-hydroxyguanidine Hydrochloride after 10 to 40 mins. Format: tissue-based. Conditions: tissue homogenate.
For series [7], the system named is Kidney. In words: Prodrug activation in Wistar rat kidney homogenates assessed as formation of N-(4-Phenylethyl)-N'-hydroxyguanidine Hydrochloride at 1 to 100 uM. The format is tissue-based. Conditions: tissue homogenate, TDE = time-dependent effect. In short, it runs like this: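 Prodrug at 1, 10 or 100 μM was incubated with freshly pooled (n = 3) male Wistar rat kidney homogenate. Samples were taken every 15 min over 45 min, and the parent NHG was quantified by positive-ion LC-MS/MS on a C18 column with 0.1% formic acid in 95% water/5% acetonitrile. Total protein was determined by Lowry assay.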

Series [8] has as its system Liver. The series is described as follows: Induction of NOx production in Wistar rat liver homogenates at 100 uM after 1 hr by Griess test. Format: functional, tissue-based. In short, it runs like this:
(§4)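 Crude homogenates of liver, renal cortex or renal medulla from freshly killed adult male Wistar rats, prepared in ice-cold HBSS with 1% Triton X. NHG at 100 μM was incubated for 1 h at 37 °C, with or without L-NAME (200 μM), then spun at 1000g and 4 °C. NOx (nitrite + nitrate) was measured by Griess assay. n = 4−5; paired t-tests.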

The species entered for series [9] is Rattus norvegicus. The series is described as follows: Induction of NOx production in Wistar rat renal cortex homogenates at 100 uM after 1 hr by Griess test. The format is functional, tissue-based. In short, it runs like this: as §4
In general terms: The Griess reaction detects nitrite, a stable product of nitric oxide.

For series [10], the species on record is Rattus norvegicus. In words: Induction of NOx production in Wistar rat renal medullar homogenates at 100 uM after 1 hr by Griess test. Format: functional, tissue-based. Particulars: Renal medulla. Summed up: as §4
The nature of series [11]: Induction of xanthine/xanthine oxidase-mediated NOx production at 100 uM after 1 hr by Griess test. Format: physicochemical. In short, it runs like this:
(§5)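 Cell-free xanthine/xanthine oxidase (100 μM X / 100 mU XO) was made fresh daily in KPE buffer. NHG at 100 μM was incubated for 1 h at 37 °C, with or without allopurinol (100 μM), then centrifuged at 1000g and 4 °C. NOx was measured by Griess assay. n = 4−5; paired t-tests.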

For series [12], the system named is Aorta. In words: Vasodilatory activity in Wistar rat endothelium-intact aorta assessed as reduction of acetylcholine-induced vasoconstriction at 100 uM in presence of L-NAME. The format is functional, tissue-based. In short, it runs like this:
as §1

Series [13] deals with Kidney. The series is described as follows: Vasodilatory activity in Wistar rat isolated perfused rat kidney model at 250 uM in presence of gamma-glutamyl transpeptidase. The format is functional, tissue-based. In short, it runs like this:
as §3

The subject of series [14] is Aorta. The series is described as follows: Vasodilatory activity in Wistar rat endothelium-intact aorta assessed as reduction of acetylcholine-induced vasoconstriction at 100 uM in presence of ODQ. The format is functional, tissue-based. Summed up: as §1
For series [15], the system named is Aorta. The series is described as follows: Vasodilatory activity in Wistar rat endothelium-intact aorta assessed as reduction of acetylcholine-induced vasoconstriction at 100 uM in presence of hemoglobin. Format: functional, tissue-based. In short, it runs like this:
as §1

Series [16] has as its system Aorta. In words: Vasodilatory activity in Wistar rat endothelium-intact aorta assessed as reduction of acetylcholine-induced vasoconstriction at 100 uM in presence of L-Arg. Format: functional, tissue-based. In short, it runs like this: as §1
The species named for series [17] is Rattus norvegicus. The series is described as follows: Induction of NOx production in Wistar rat renal cortex homogenates at 100 uM after 1 hr by Griess test in presence of L-NAME. The format is functional, tissue-based. In short, it runs like this:
as §4

In series [18] the test system is Liver. In words: Induction of NOx production in Wistar rat liver homogenates at 100 uM after 1 hr by Griess test in presence of L-NAME. The format is functional, tissue-based. Summed up:
as §4

The species entered for series [19] is Rattus norvegicus. In words: Induction of NOx production in Wistar rat renal medullar homogenates at 100 uM after 1 hr by Griess test in presence of L-NAME. Format: functional, tissue-based. Conditions: Renal medulla. In short, it runs like this: as §4
Series [20] is described as follows: Induction of xanthine/xanthine oxidase-mediated NOx production at 100 uM after 1 hr by Griess test in presence of allopurinol. The format is physicochemical. Summed up: as §5
For series [21], the system named is Aorta. In words: Vasodilatory activity in Wistar rat endothelium-intact aorta assessed as reduction of acetylcholine-induced vasoconstriction at 100 uM in presence of gamma-glutamyl transpeptidase and oxyhemoglobin. Format: functional, tissue-based. Summed up: as §2
Series [22] concerns Liver. In words: Induction of NOx production in Wistar rat liver homogenates at 100 uM after 1 hr by Griess test in presence of gamma-glutamyl transpeptidase. The format is functional, tissue-based.
Series [23] is filed under the species Rattus norvegicus. The series is described as follows: Induction of NOx production in Wistar rat renal medullar homogenates at 100 uM after 1 hr by Griess test in presence of gamma-glutamyl transpeptidase. Format: functional, tissue-based. Particulars: Renal medulla.
The species entered for series [24] is Rattus norvegicus. The series is described as follows: Induction of NOx production in Wistar rat renal cortex homogenates at 100 uM after 1 hr by Griess test in presence of gamma-glutamyl transpeptidase. Format: functional, tissue-based.
The nature of series [25]: Induction of xanthine/xanthine oxidase-mediated NOx production at 100 uM after 1 hr by Griess test in presence of gamma-glutamyl transpeptidase. Format: physicochemical.

Calls of active or inactive are those of the source. No cut-off for these calls is given here.

What is called EC50 is the concentration that produces a half-maximal response. As for `Cl.N/C(=N\O)NCCc1ccc(Br)cc1`, the EC50 in the series on Aorta [1] is 15.8 µM. For the same molecule, in the series with Aorta [2], the Activity is listed as 34%.
For the molecule `Cl.N/C(=N\O)NCCCc1ccccc1`, the EC50 in the series on Aorta [1] is 15.8 µM. Further, the Activity in the series on Aorta [2] is 68%.
Turning to `Cl.N/C(=N\O)NCCc1ccc(F)cc1`, the concentration giving a half-maximal response (EC50) in the series on Aorta [1] is 63.1 µM. The Activity in the series on Aorta [2] came to 11%.
Regarding `N/C(=N\OCc1ccc(NC(=O)CC[C@H](N)C(=O)O)cc1)NCCc1ccccc1`, the outcome with Aorta [3], with Aorta [4] and with Aorta [2] was Active. The EC50 in the series with Kidney [5] was found to be 50 µM. The Drug metabolism entry in the series on Kidney [6] is listed as “Dose-dependent effect”; with Kidney [7], “tde”.
In the case of `CN(CCCC(=O)O)/C(N)=N/O`, the Activity with Liver [8] is 1 µM; in the series listed under Rattus norvegicus [9], 1 µM; in the series filed under Rattus norvegicus [10] it was 1 µM; in series [11] it was “Active”. Moreover, the outcome with Aorta [3] was Active. Also, in the series on Aorta [12], the outcome was inactive.
In the case of `Cl.N=C(NO)NCc1ccccc1`, in the series on Aorta [1], the EC50 is 12.6 µM. Further, the Activity in the series with Aorta [2] came out at 37%.
As for `Cc1ccc(CCN/C(N)=N/O)cc1.Cl`, in the series with Aorta [1], the EC50 was 12.6 µM. Also, in the series on Aorta [2], the Activity is 35%.
With `N/C(=N\O)NCCc1ccc(O)cc1`, in the series on Aorta [1], the EC50 was 63.1 µM.
As to `N[C@@H](CCC(=O)NCCCC(=O)N/C(=N\OC(=O)CCCNC(=O)CC[C@H](N)C(=O)O)NCCc1ccccc1)C(=O)O`, in the series on Kidney [13], the outcome was inactive.
Consider `Cl.N/C(=N\O)NCCc1ccccc1`, for which the EC50 in the series on Aorta [1] was 25.1 µM. Moreover, the outcome in the series with Aorta [14], with Aorta [15], in the series with Aorta [16] and with Aorta [12] was inactive. In the series with Aorta [2], the Activity is 75%.
With `Cl.N/C(=N\O)NCCc1cccc2ccccc12`, the EC50 in the series with Aorta [1] is 50.1 µM. For the same molecule, the Activity with Aorta [2] came to 1%.
On to `COc1cccc(CCN/C(N)=N/O)c1.Cl`, for which the half-maximal effective concentration (EC50) in the series on Aorta [1] was 3.98 µM. The Activity in the series with Aorta [2] stood at 9%.
The corresponding values for `CCCCN/C(N)=N/O.Cl` are 31.6 µM and 100%.
With `CN(CCCC(=O)O)C(N)=O`, the Activity is 1 µM in the series on Liver [8]; 1 µM in the series listed under Rattus norvegicus [9]; “Active” in series [20]; 1 µM in the series filed under Rattus norvegicus [10]; “Not Active” in [11]. In the series on Aorta [1], the pEC50 entry was “inactive”. Besides, the result in the series filed under Rattus norvegicus [17], in the series on Liver [18] and in the series listed under Rattus norvegicus [19] was Active.
Turning to `CN(CCCC(=O)O)/C(=N\O)NC(=O)CC[C@H](N)C(=O)O`, the outcome in the series with Aorta [3] and in the series on Aorta [21] was inactive. In addition, the Activity in the series on Aorta [4] was 18%.
With `CN(CCCC(=O)O)c1noc(CC[C@H](N)C(=O)O)n1`, the result in the series on Aorta [3] and in the series with Aorta [4] was inactive.
For the molecule `Cl.N/C(=N\O)NCCc1ccc(Cl)cc1`, the EC50 with Aorta [1] is 100 µM. Further, the Activity in the series with Aorta [2] was 11%.
`N=C(NO)NCCC[C@H](N)C(=O)O`: the Activity in the series with Liver [8] is 5 µM; in the series filed under Rattus norvegicus [9], 5 µM; in series [25], “Not Active”; in [20] it was “Not Active”; in the series listed under Rattus norvegicus [10], 5 µM; in [11], 5 µM. Further, the outcome with Aorta [14], in the series on Liver [22], in the series listed under Rattus norvegicus [17], in the series filed under Rattus norvegicus [23], in the series with Aorta [15] and in the series with Aorta [16] was inactive. For the same molecule, the outcome with Liver [18], in the series listed under Rattus norvegicus [24], in the series filed under Rattus norvegicus [19] and in the series with Aorta [12] was inactive. Further, in the series on Aorta [3], the result was Active.
Consider `Cl.N/C(=N\O)NCCCCc1ccccc1`, for which, in the series on Aorta [1], the EC50 is 631 µM. Also, the Activity with Aorta [2] was found to be 28%.
`COc1ccccc1CCN/C(N)=N/O.Cl`: the EC50 in the series on Aorta [1] was 20 µM. Also, the Activity in the series with Aorta [2] turned out to be 14%.
The corresponding values for `COc1ccc(CCN/C(N)=N/O)cc1.Cl` are 50.1 µM and 40%.
